Measurements as given in ChEMBL document CHEMBL1146459, “Production of biologically active taxoids by a callus culture of Taxus cuspidata” (2004).

How the values were obtained:
MCF7 = assay: Growth inhibition of human MCF7 cells after 48 hrs by SRB assay; type: functional; conditions: MCF7, 48 h
MKN-7 = assay: Growth inhibition of human MKN7 cells after 48 hrs by SRB assay; type: functional; conditions: MKN-7, 48 h
SF-268 = assay: Growth inhibition of human SF268 cells after 48 hrs by SRB assay; type: functional; conditions: SF-268, 48 h
DMS-273 = assay: Growth inhibition of human DMS273 cells after 48 hrs by SRB assay; type: functional; conditions: DMS-273, 48 h
ACHN = assay: Growth inhibition of human ACHN cells after 48 hrs by SRB assay; type: functional
MKN-74 = assay: Growth inhibition of human MKN74 cells after 48 hrs by SRB assay; type: functional; conditions: MKN-74, 48 h
SNB-75 = assay: Growth inhibition of human SNB75 cells after 48 hrs by SRB assay; type: functional; conditions: SNB-75, 48 h
HCC 2998 = assay: Growth inhibition of human HCC2998 cells after 48 hrs by SRB assay; type: functional; conditions: HCC 2998, 48 h
SNB-78 = assay: Growth inhibition of human SNB78 cells after 48 hrs by SRB assay; type: functional; conditions: SNB-78, 48 h
MDA-MB-231 = assay: Growth inhibition of human MDA-MB-231 cells after 48 hrs by SRB assay; type: functional; conditions: MDA-MB-231, 48 h
[1] = Reversal of multidrug resistance in human 2780AD cells assessed as [3H]vincristine accumulation at 1 ug/mL after 2 hrs relative to control; type: functional, A2780 ADR
Summary of the method: (§1)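 Multidrug-resistant human ovarian cancer 2780AD cells were exposed to taxoids at 0.1, 1 or 10 µg/mL. Radiolabelled vincristine accumulated in the cells was measured as dpm/well, using means of triplicate determinations. Results are expressed as % of vincristine accumulated relative to the control experiment. They were also scored on a seven-level index according to the range of relative accumulation.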

St-4 = assay: Growth inhibition of human St-4 cells after 48 hrs by SRB assay; type: functional; conditions: St-4, 48 h
[2] = Reversal of multidrug resistance in human 2780AD cells assessed as [3H]vincristine accumulation at 0.1 ug/mL after 2 hrs relative to verapamil; type: functional, A2780 ADR
DMS-114 = assay: Growth inhibition of human DMS114 cells after 48 hrs by SRB assay; type: functional; conditions: DMS-114, 48 h
[3] = Growth inhibition of human HBC5 cells after 48 hrs by SRB assay; type: functional; conditions: HBC5, 48 h
OVCAR-3 = assay: Growth inhibition of human OVCAR-3 cells after 48 hrs by SRB assay; type: functional; conditions: OVCAR-3, 48 h
MKN-45 = assay: Growth inhibition of human MKN45 cells after 48 hrs by SRB assay; type: functional; conditions: MKN-45, 48 h
NCI-H23 = assay: Growth inhibition of human NCI-H23 cells after 48 hrs by SRB assay; type: functional; conditions: NCI-H23, 48 h
SF-295 = assay: Growth inhibition of human SF295 cells after 48 hrs by SRB assay; type: functional; conditions: SF-295, 48 h
[4] = Reversal of multidrug resistance in human 2780AD cells assessed as [3H]vincristine accumulation at 10 ug/mL after 2 hrs relative to control; type: functional, A2780 ADR; summary of the method: as §1
[5] = Reversal of multidrug resistance in human 2780AD cells assessed as [3H]vincristine accumulation at 10 ug/mL after 2 hrs relative to verapamil; type: functional, A2780 ADR
[6] = Reversal of multidrug resistance in human 2780AD cells assessed as [3H]vincristine accumulation at 1 ug/mL after 2 hrs relative to verapamil; type: functional, A2780 ADR
[7] = read-out: LC50 (the source's name)
[8] = read-out: pLC50 (the source's name) (converted)

## C=C1[C@@H](OC(C)=O)CC[C@]2(C)[C@@H]1C[C@@H]1C[C@H](OC(C)=O)C(C)=C([C@@H](O)[C@@H]2OC(=O)/C=C/c2ccccc2)C1(C)C
MCF7; read-out: GI50
  GI50: 9.3 µM
MCF7; [7]
  CC50: > 100 µM
MCF7; read-out: TGI
  TGI: 100 µM
MCF7; read-out: pGI50 (converted)
  GI50: 9.33 µM
MCF7; read-out: pLC50 (converted)
  CC50: > 100 µM
MCF7; read-out: pTGI (converted)
  TGI: 100 µM
MKN-7; read-out: GI50
  GI50: 5.1 µM
MKN-7; [7]
  CC50: 100 µM
MKN-7; read-out: TGI
  TGI: 100 µM
MKN-7; read-out: pGI50 (converted)
  GI50: 5.13 µM
MKN-7; [8]
  CC50: 100 µM
MKN-7; read-out: pTGI (converted)
  TGI: 100 µM
SF-268; read-out: GI50
  GI50: 43 µM
SF-268; [7]
  CC50: 100 µM
SF-268; read-out: TGI
  TGI: 100 µM
SF-268; read-out: pGI50 (converted)
  GI50: 10.7 µM
SF-268; [8]
  CC50: 100 µM
SF-268; read-out: pTGI (converted)
  TGI: 100 µM
DMS-273; read-out: GI50
  GI50: 4.2 µM
DMS-273; [7]
  CC50: 100 µM
DMS-273; read-out: TGI
  TGI: 100 µM
DMS-273; read-out: pGI50 (converted)
  GI50: 4.17 µM
DMS-273; [8]
  CC50: 100 µM
DMS-273; read-out: pTGI (converted)
  TGI: 100 µM
ACHN; read-out: GI50
  GI50: 87 µM
ACHN; [7]
  CC50: 100 µM
ACHN; read-out: TGI
  TGI: 100 µM
ACHN; read-out: pGI50 (converted)
  GI50: 89.1 µM
ACHN; [8]
  CC50: 100 µM
ACHN; read-out: pTGI (converted)
  TGI: 100 µM
MKN-74; read-out: GI50
  GI50: 9.5 µM
MKN-74; [7]
  CC50: 100 µM
MKN-74; read-out: TGI
  TGI: 100 µM
MKN-74; read-out: pGI50 (converted)
  GI50: 9.55 µM
MKN-74; [8]
  CC50: 100 µM
MKN-74; read-out: pTGI (converted)
  TGI: 100 µM
SNB-75; read-out: GI50
  GI50: 7.3 µM
SNB-75; [7]
  CC50: 100 µM
SNB-75; read-out: TGI
  TGI: 68 µM
SNB-75; read-out: pGI50 (converted)
  GI50: 7.24 µM
SNB-75; [8]
  CC50: 100 µM
SNB-75; read-out: pTGI (converted)
  TGI: 67.6 µM
HCC 2998; read-out: GI50
  GI50: 26 µM
HCC 2998; [7]
  CC50: 100 µM
HCC 2998; read-out: TGI
  TGI: 100 µM
HCC 2998; read-out: pGI50 (converted)
  GI50: 26.3 µM
HCC 2998; [8]
  CC50: 100 µM
HCC 2998; read-out: pTGI (converted)
  TGI: 100 µM
SNB-78; read-out: GI50
  GI50: 3.2 µM
SNB-78; read-out: TGI
  TGI: 100 µM
SNB-78; read-out: pGI50 (converted)
  GI50: 3.16 µM
SNB-78; read-out: pTGI (converted)
  TGI: 100 µM
MDA-MB-231; read-out: GI50
  GI50: 16 µM
MDA-MB-231; read-out: TGI
  TGI: 100 µM
MDA-MB-231; read-out: pGI50 (converted)
  GI50: 16.2 µM
MDA-MB-231; read-out: pTGI (converted)
  TGI: 100 µM
[1]
  Activity: 399%
St-4; read-out: GI50
  GI50: 24 µM
St-4; [7]
  CC50: 100 µM
St-4; read-out: TGI
  TGI: 100 µM
St-4; read-out: pGI50 (converted)
  GI50: 24 µM
St-4; [8]
  CC50: 100 µM
St-4; read-out: pTGI (converted)
  TGI: 100 µM
[2]
  Activity: 139%
DMS-114; read-out: GI50
  GI50: 7.8 µM
DMS-114; [7]
  CC50: 100 µM
DMS-114; read-out: TGI
  TGI: 100 µM
DMS-114; read-out: pGI50 (converted)
  GI50: 7.76 µM
DMS-114; [8]
  CC50: 100 µM
DMS-114; read-out: pTGI (converted)
  TGI: 100 µM
[3]; [7]
  CC50: 100 µM
[3]; read-out: TGI
  TGI: 100 µM
[3]; read-out: pGI50 (converted)
  GI50: > 100 µM
[3]; [8]
  CC50: 100 µM
[3]; read-out: pTGI (converted)
  TGI: 100 µM
OVCAR-3; read-out: GI50
  GI50: 5 µM
OVCAR-3; [7]
  CC50: > 100 µM
OVCAR-3; read-out: TGI
  TGI: 100 µM
OVCAR-3; read-out: pGI50 (converted)
  GI50: 5.01 µM
OVCAR-3; read-out: pLC50 (converted)
  CC50: > 100 µM
OVCAR-3; read-out: pTGI (converted)
  TGI: 100 µM
MKN-45; [7]
  CC50: 100 µM
MKN-45; read-out: TGI
  TGI: 100 µM
MKN-45; read-out: pGI50 (converted)
  GI50: > 100 µM
MKN-45; [8]
  CC50: 100 µM
MKN-45; read-out: pTGI (converted)
  TGI: 100 µM
NCI-H23; read-out: GI50
  GI50: > 100 µM
NCI-H23; [7]
  CC50: 100 µM
NCI-H23; read-out: TGI
  TGI: 100 µM
NCI-H23; read-out: pGI50 (converted)
  GI50: > 100 µM
NCI-H23; [8]
  CC50: 100 µM
NCI-H23; read-out: pTGI (converted)
  TGI: 100 µM
SF-295; read-out: GI50
  GI50: 10 µM
SF-295; read-out: TGI
  TGI: 100 µM
SF-295; read-out: pGI50 (converted)
  GI50: 10.5 µM
SF-295; read-out: pTGI (converted)
  TGI: 100 µM
[4]
  Activity: 648%
[5]
  Activity: 122%
[6]
  Activity: 191%
